Measured values taken from ChEMBL document CHEMBL1255279, “Selection for high-level telithromycin resistance in Staphylococcus aureus yields mutants resulting from an rplB-to-rplV gene conversion-like event” (2008).
Values after ≈ are worked out from the molar mass of the structure shown.

What was measured:
[1] = system: Staphylococcus aureus; assay: Antibacterial activity against Telithromycin resistant Staphylococcus aureus isolate KT02 carrying rplB-derived insertion of L22 ribosomal protein
[2] = system: Staphylococcus aureus; assay: Antibacterial activity against Telithromycin resistant Staphylococcus aureus isolate KT05 carrying rplD and rplV mutant genes; format: functional
Procedure, shortened: (§1)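 MICs determined in Luria-Bertani medium at 37°C. Resistant mutants of S. aureus RN4220 came from spreading 0.3 ml of an overnight brain heart infusion broth culture onto Luria-Bertani plates containing 1 μg/ml telithromycin. These plates were incubated at 37°C for 1 week.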

[3] = system: Staphylococcus aureus; assay: Antibacterial activity against Telithromycin resistant Staphylococcus aureus isolate KT10 carrying rplD and rplV mutant genes; format: functional
Procedure, shortened: as §1

[4] = system: Staphylococcus aureus; assay: Antibacterial activity against Telithromycin resistant Staphylococcus aureus isolate KT11 carrying rplD and rplV mutant genes; format: functional
Procedure, shortened: as §1

[5] = system: Staphylococcus aureus; assay: Antibacterial activity against Telithromycin resistant Staphylococcus aureus isolate KT06 carrying duplication in the carboxy-terminal region of L22 ribosomal protein; format: functional
Procedure, shortened: as §1

[6] = system: Staphylococcus aureus; assay: Antibacterial activity against Telithromycin resistant Staphylococcus aureus RN4220 carrying rplD and rplV genes; format: functional
Procedure, shortened: as §1

[7] = system: Staphylococcus aureus; assay: Antibacterial activity against Telithromycin resistant Staphylococcus aureus isolate KT01 carrying rplB-derived insertion of L22 ribosomal protein
[8] = system: Staphylococcus aureus; assay: Antibacterial activity against Telithromycin resistant Staphylococcus aureus isolate KT04 carrying duplication in the carboxy-terminal region of L22 ribosomal protein; format: functional
Procedure, shortened: as §1

[9] = system: Staphylococcus aureus; assay: Antibacterial activity against Telithromycin resistant Staphylococcus aureus isolate KT09 carrying rplD and rplV mutant genes; format: functional
Procedure, shortened: as §1

Structure (SMILES) | MIC [1] [µg/mL] | MIC [2] [µg/mL] | MIC [3] [µg/mL] | MIC [4] [µg/mL] | MIC [5] [µg/mL] | MIC [6] [µg/mL] | MIC [7] [µg/mL] | MIC [8] [µg/mL] | MIC [9] [µg/mL]
CC[C@H]1OC(=O)[C@H](C)[C@@H](O[C@H]2C[C@@](C)(OC)[C@@H](O)[C@H](C)O2)[C@H](C)[C@@H](O[C@@H]2O[C@H](C)C[C@H](N(C)C)[C@H]2O)[C@](C)(O)C[C@@H](C)C(=O)[C@H](C)[C@@H](O)[C@]1(C)O [ERYTHROMYCIN] | 32 (≈ 43.6 µM) | 32 (≈ 43.6 µM) | 4 (≈ 5.45 µM) | 16 (≈ 21.8 µM) | 16 (≈ 21.8 µM) | 0.12 (≈ 0.164 µM) | 32 (≈ 43.6 µM) | 32 (≈ 43.6 µM) | 8 (≈ 10.9 µM)
CC[C@H]1OC(=O)[C@H](C)C(=O)[C@H](C)[C@@H](O[C@@H]2O[C@H](C)C[C@H](N(C)C)[C@H]2O)[C@](C)(OC)C[C@@H](C)C(=O)[C@H](C)[C@H]2N(CCCCn3cnc(-c4cccnc4)c3)C(=O)O[C@]12C [TELITHROMYCIN] | 8 (≈ 9.85 µM) | 16 (≈ 19.7 µM) | 4 (≈ 4.93 µM) | 8 (≈ 9.85 µM) | 4 (≈ 4.93 µM) | 0.03 (≈ 0.0369 µM) | 16 (≈ 19.7 µM) | 16 (≈ 19.7 µM) | 2 (≈ 2.46 µM)
